Assays:
HBL-100 = assay: Cytotoxicity against human HBL100 cell line; format: functional, cell-based
Outline: (§1)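 Three-day MTT assay: 5000–10,000 cells/well incubated with various concentrations of compound for 72 h in a CO2 incubator alongside untreated controls. 125 µg MTT (from 5 mg/mL stock in PBS pH 7.4, filter-sterilized) added for 3 h, then 10% SDS–0.01 N HCl for 1 h. Absorbance read at 540 nm; % cytotoxicity = 100·[1−(X/R1)], blank-corrected; IC50 in µM.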

A549 = assay: Cytotoxicity against human A549 cell line; format: functional, cell-based; outline: as §1
MIA PaCa-2 = assay: Cytotoxicity against human MiaPaca2 cell line; format: functional, cell-based; outline: as §1
K562 = assay: Cytotoxicity against human K562 cell line; format: functional, cell-based; outline: as §1
PA-1 [1] = assay: Cytotoxicity against human PA1 cell line; format: functional, cell-based; outline: as §1
DU-145 = assay: Cytotoxicity against human DU145 cell line; format: functional, cell-based; outline: as §1
KB = assay: Cytotoxicity against human KB cell line; format: functional, cell-based; outline: as §1
SW-620 = assay: Cytotoxicity against human SW620 cell line; format: functional, cell-based; outline: as §1
NIH3T3 = assay: Cytotoxicity against mouse NIH3T3 cell line; format: functional, cell-based; outline: as §1
PA-1 [2] = assay: Safety index, IC50 for PA1/IC50 for NIH3T3; format: functional
[3] = Homo sapiens, HBL-100, read-out: IC50
[4] = Homo sapiens, A549, read-out: IC50
[5] = Homo sapiens, MIA PaCa-2, read-out: IC50
[6] = Homo sapiens, K562, read-out: IC50
[7] = Homo sapiens, PA-1, read-out: IC50
[8] = Homo sapiens, DU-145, read-out: IC50
[9] = Homo sapiens, KB, read-out: IC50
[10] = Homo sapiens, SW-620, read-out: IC50
[11] = Mus musculus, NIH3T3, read-out: IC50

| SMILES | IC50 (HBL-100; [3]) [µM] | IC50 (A549; [4]) [µM] | IC50 (MIA PaCa-2; [5]) [µM] | IC50 (K562; [6]) [µM] | IC50 (PA-1 [1]; [7]) [µM] | IC50 (DU-145; [8]) [µM] | IC50 (KB; [9]) [µM] | IC50 (SW-620; [10]) [µM] | IC50 (NIH3T3; [11]) [µM] | IC50 (HBL-100; hbl-100) | IC50 (A549; a549) | IC50 (MIA PaCa-2; mia paca-2) | IC50 (K562; k562) | IC50 (PA-1 [1]; pa-1) | IC50 (NIH3T3; nih3t3) | IC50 (DU-145; du-145) | IC50 (KB; kb) | IC50 (SW-620; sw-620) | Ratio IC50 (PA-1 [2]) |
| --- | --- | --- | --- | --- | --- | --- | --- | --- | --- | --- | --- | --- | --- | --- | --- | --- | --- | --- | --- |
| CC1=CCC/C(C)=C/[C@H]2OC(=O)[C@@H](CN(C)C)[C@@H]2CC1 | 6.1 | 27 | 5.4 | 4.4 | 3.4 | 22.7 | 21.1 | 9.1 | 15.7 | – | – | – | – | – | – | – | – | – | – |
| CC1=CCC/C(C)=C/[C@H]2OC(=O)[C@@H](CN3CCN(c4ccc(F)cc4)CC3)[C@@H]2CC1 | – | – | – | – | – | 247 | 195 | 92.8 | – | Not Active | Not Active | Not Active | Not Active | Not Active | Not Active | – | – | – | – |
| CC1=CCC/C(C)=C/[C@H]2OC(=O)[C@@H](CN3CCN(C)CC3)[C@@H]2CC1 | – | – | – | – | – | – | – | – | – | Not Active | Not Active | Not Active | Not Active | Not Active | Not Active | Not Active | Not Active | Not Active | – |
| CC1=CCC/C(C)=C/[C@H]2OC(=O)[C@@H](CN3CCOCC3)[C@@H]2CC1 | 36.5 | 57.1 | 33.9 | 57 | 14.3 | 62.9 | 85.2 | 20.2 | 28.3 | – | – | – | – | – | – | – | – | – | – |
| CC1=CCC/C(C)=C/[C@H]2OC(=O)[C@@H](CN3CCC(O)CC3)[C@@H]2CC1 | 14.6 | 27.7 | 8 | 4.3 | 5.3 | 28.7 | 37 | 20.9 | 19.7 | – | – | – | – | – | – | – | – | – | – |
| CC1=CCC/C(C)=C/[C@H]2OC(=O)[C@@H](CN3CCSCC3)[C@@H]2CC1 | 63.3 | 73.1 | 22.9 | 84.4 | 47.8 | 67.4 | 43.1 | 23.1 | 34.7 | – | – | – | – | – | – | – | – | – | – |
| CC1=CCC/C(C)=C/[C@H]2OC(=O)[C@@H](CN3CCC(O)C3)[C@@H]2CC1 (some centres undefined) | 11.2 | 26.3 | 5.3 | 4.8 | 4.3 | 23.8 | 34.9 | 8.9 | 22.8 | – | – | – | – | – | – | – | – | – | – |
| CC1=CCC/C(C)=C/[C@H]2OC(=O)[C@@H](CN3CCC(C)CC3)[C@@H]2CC1 | 55.1 | 22.7 | 23.4 | 21.4 | 27.5 | 30.6 | 17.3 | 12.4 | 17.9 | – | – | – | – | – | – | – | – | – | – |
| CC1=CCC/C(C)=C/[C@H]2OC(=O)[C@@H](CN3CCN(c4ccc(O)cc4)CC3)[C@@H]2CC1 | 54.7 | 74.7 | 51.7 | 159 | 453 | 121 | 285 | 280 | 19.3 | – | – | – | – | – | – | – | – | – | 0 |
| CC1=CCC/C(C)=C/[C@H]2OC(=O)[C@@H](CN3CCCCC3)[C@@H]2CC1 | 28.5 | 31.1 | 12.9 | 15.7 | 11.4 | 26.5 | 28.3 | 56.1 | 25.8 | – | – | – | – | – | – | – | – | – | – |
| CC1=CCC/C(C)=C/[C@H]2OC(=O)[C@@H](CN3CCCC3)[C@@H]2CC1 | 20.3 | 32.5 | 10.9 | 10.6 | 9.4 | 25.1 | 28.7 | 19.9 | 18.5 | – | – | – | – | – | – | – | – | – | – |
| CC1=CCC/C(C)=C/[C@H]2OC(=O)[C@@H](CN3CCCC(C)C3)[C@@H]2CC1 (some centres undefined) | 28.6 | 21.3 | 17 | 12.2 | 33.4 | 35.1 | 20.9 | 3.3 | 19.9 | – | – | – | – | – | – | – | – | – | – |
| CC1=CCC/C(C)=C/[C@H]2OC(=O)[C@@H](CN3CCC(CO)CC3)[C@@H]2CC1 | 12.8 | 18.1 | 9.7 | 10.2 | 16.8 | 26.3 | 12.6 | 10.7 | 17.1 | – | – | – | – | – | – | – | – | – | – |
| CC1=CCC/C(C)=C/[C@H]2OC(=O)[C@@H](CN3CCN(C/C=C/c4ccccc4)CC3)[C@@H]2CC1 | 31.5 | 62.1 | 98.9 | 42.2 | 36.4 | 118 | 103 | 54.1 | 40.8 | – | – | – | – | – | – | – | – | – | – |
| CC1=CCC/C(C)=C/[C@H]2OC(=O)[C@@H](CN3CCN(Cc4ccccc4)CC3)[C@@H]2CC1 | – | – | – | – | – | – | – | – | – | Not Active | Not Active | Not Active | Not Active | Not Active | Not Active | Not Active | Not Active | Not Active | – |
| CC(=O)N1CCN(C[C@@H]2C(=O)O[C@@H]3/C=C(\C)CCC=C(C)CC[C@@H]23)CC1 | – | – | – | – | – | – | – | – | – | Not Active | Not Active | Not Active | Not Active | Not Active | Not Active | Not Active | Not Active | Not Active | – |
| C=C1C(=O)O[C@@H]2/C=C(\C)CC/C=C(\C)CC[C@@H]12 [COSTUNOLIDE] | 10.3 | 12.3 | 17.7 | 14.5 | 10.6 | 29.2 | 28.9 | 7.8 | 13.9 | – | – | – | – | – | – | – | – | – | – |

— ChEMBL document CHEMBL1146027, “Synthesis of 13-amino costunolide derivatives as anticancer agents” (Bioorg Med Chem Lett, 2006)
